Activity calls are given as the source filed them. The calls are words filed in the database; no cut-off is given here.
Legend:
[1] = tested on: HepG2; assay: Disruption of mitochondrial membrane potential in human HepG2 cells at 10 uM after 12 hrs by JC1 staining-based fluorescent microscopic method; type: functional, cell-based
[2] = tested on: HepG2; assay: Induction of apoptosis in human HepG2 cells assessed as necrotic cells at 8 uM after 24 hrs by annexin V/[…] staining-based fluorescent microscopic method (reference value: 0.28%); type: functional
[3] = tested on: HepG2; assay: Induction of apoptosis in human HepG2 cells assessed as cell budding at 10 uM after 24 hrs by acridine orange/ethidium bromide staining-based fluorescent microscopic method; type: functional
How it was run: (§1)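 Cells were plated at 5×10^4 cells/mL on sterile cover slips. Medium was replaced with fresh medium containing 10% FBS plus compound. After treatment, cover slips were inverted onto slides with acridine orange/ethidium bromide stain and viewed by fluorescence microscopy.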

[4] = tested on: HepG2; assay: Cell cycle arrest in human HepG2 cells assessed as accumulation at G2/M phase after 48 hrs by propidium iodide staining-based flow cytometric method; type: functional
[5] = tested on: HepG2; assay: Induction of apoptosis in human HepG2 cells assessed as late apoptotic cells at 8 uM after 24 hrs by annexin V/[…] staining-based fluorescent microscopic method (reference value: 1.91%); type: functional
[6] = tested on: HepG2; assay: Cell cycle arrest in human HepG2 cells assessed as accumulation at G2 phase at 10 uM after 48 hrs by propidium iodide staining-based flow cytometric method (reference value: 19.04%); type: functional
[7] = tested on: NCI-H460; assay: Cytotoxicity against human NCI-H460 cells after 48 hrs by MTT assay; type: functional, cell-based; settings: NCI-H460, 48 h
How it was run: (§2)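 HepG2, SK-OV-3, NCI-H460 and HL 7702 lines grown as monolayers in DMEM with 10% FBS plus penicillin/streptomycin at 37 °C, 5% CO2. Exponentially growing cells were seeded and exposed to the indicated concentrations for 48 h. MTT was then added for 4 h at 37 °C, formazan was dissolved in DMSO, and OD was read at 490 nm. Each concentration was run in triplicate wells, with three independent runs per line.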

[8] = tested on: HepG2; assay: Induction of apoptosis in human HepG2 cells assessed as downregulation of Bcl-2 levels at 8 to 12 uM after 24 hrs by Western blot method; type: functional, cell-based
How it was run: (§3)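 Treated HepG2 cells were lysed on ice in 1% SDS/Tris-HCl pH 7.5 buffer with EDTA, NaCl, PMSF, leupeptin and trypsin inhibitor, then cleared at 12,000 × g for 5 min. Protein was quantified by BCA, and 40–50 µg was run on 12% SDS-PAGE and blotted to PVDF. Membranes were blocked with 5% milk, incubated with primary antibody overnight at 4 °C and HRP secondary for 1 h. Detection by chemiluminescence with densitometry.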

[9] = tested on: HepG2; assay: Downregulation of cyclin B1 expression in human HepG2 cells after 48 hrs by Western blot method; type: functional, cell-based
[10] = tested on: HepG2; assay: Cell cycle arrest in human HepG2 cells assessed as accumulation at G1 phase at 8 uM after 48 hrs by propidium iodide staining-based flow cytometric method (reference value: 50.47%); type: functional
[11] = tested on: HepG2; assay: Cell cycle arrest in human HepG2 cells assessed as accumulation at G2 phase at 12 uM after 48 hrs by propidium iodide staining-based flow cytometric method (reference value: 19.04%); type: functional
[12] = tested on: HepG2; assay: Induction of morphological changes in human HepG2 cells at 10 uM after 12 hrs by Hoechst 33258 staining-based fluorescent microscopic method; type: functional, cell-based
How it was run: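 Cells were treated on cover slips, fixed in 4% paraformaldehyde for 10 min and washed with PBS. They were stained with Hoechst 33258 for 5 min, washed again, and nuclei were examined by fluorescence microscopy (excitation 350 nm, emission 460 nm).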

[13] = tested on: HepG2; assay: Induction of apoptosis in human HepG2 cells assessed as pycnosis at 10 uM after 24 hrs by acridine orange/ethidium bromide staining-based fluorescent microscopic method; type: functional, cell-based; how it was run: as §1
[14] = tested on: HepG2; assay: Downregulation of CDC25C expression in human HepG2 cells after 48 hrs by Western blot method; type: functional, cell-based
[15] = tested on: HepG2; assay: Induction of apoptosis in human HepG2 cells assessed as late apoptotic cells at 12 uM after 24 hrs by annexin V/[…] staining-based fluorescent microscopic method (reference value: 1.91%); type: functional
[16] = tested on: HepG2; assay: Induction of apoptosis in human HepG2 cells assessed as necrotic cells at 10 uM after 24 hrs by annexin V/[…] staining-based fluorescent microscopic method (reference value: 0.28%); type: functional
[17] = tested on: HepG2; assay: Induction of apoptosis in human HepG2 cells assessed as early apoptotic cells at 8 uM after 24 hrs by annexin V/[…] staining-based fluorescent microscopic method (reference value: 6.50%); type: functional
[18] = tested on: HepG2; assay: Upregulation of p53 expression in human HepG2 cells after 48 hrs by Western blot method; type: functional, cell-based
[19] = tested on: HepG2; assay: Cell cycle arrest in human HepG2 cells assessed as accumulation at G1 phase at 12 uM after 48 hrs by propidium iodide staining-based flow cytometric method (reference value: 50.47%); type: functional
[20] = tested on: HepG2; assay: Induction of apoptosis in human HepG2 cells assessed as upregulation of reactive oxygen species generation at 10 uM by DCFH-DA/DAPI staining-based fluorescence microscopic method; type: functional, cell-based
[21] = tested on: HepG2; assay: Induction of apoptosis in human HepG2 cells assessed as early apoptotic cells at 12 uM after 24 hrs by annexin V/[…] staining-based fluorescent microscopic method (reference value: 6.50%); type: functional
[22] = tested on: HepG2; assay: Induction of apoptosis in human HepG2 cells assessed as increase in release of mitochondrial cytochrome c into cytosol at 8 to 12 uM after 24 hrs by Western blot method; type: functional, cell-based; how it was run: as §3
[23] = tested on: HepG2; assay: Induction of apoptosis in human HepG2 cells assessed as early apoptotic cells at 10 uM after 24 hrs by annexin V/[…] staining-based fluorescent microscopic method (reference value: 6.50%); type: functional
[24] = tested on: L02; assay: Cytotoxicity against human HL-7702 cells after 48 hrs by MTT assay; type: cell-based; settings: L02, 48 h; how it was run: as §2
[25] = tested on: HepG2; assay: Upregulation of p27 expression in human HepG2 cells after 48 hrs by Western blot method; type: functional, cell-based
[26] = tested on: HepG2; assay: Induction of apoptosis in human HepG2 cells assessed as membrane blebbing at 10 uM after 24 hrs by acridine orange/ethidium bromide staining-based fluorescent microscopic method; type: functional, cell-based; how it was run: as §1
[27] = tested on: HepG2; assay: Downregulation of CDK1 expression in human HepG2 cells after 48 hrs by Western blot method; type: functional, cell-based
[28] = tested on: HepG2; assay: Cell cycle arrest in human HepG2 cells assessed as accumulation at S phase at 10 uM after 48 hrs by propidium iodide staining-based flow cytometric method (reference value: 30.49%); type: functional
[29] = tested on: HepG2; assay: Induction of apoptosis in human HepG2 cells assessed as upregulation of caspase-3 levels at 8 to 12 uM after 24 hrs by Western blot method; type: functional, cell-based; how it was run: as §3
[30] = tested on: HepG2; assay: Cell cycle arrest in human HepG2 cells assessed as accumulation at G2 phase at 8 uM after 48 hrs by propidium iodide staining-based flow cytometric method (reference value: 19.04%); type: functional
[31] = tested on: HepG2; assay: Cell cycle arrest in human HepG2 cells assessed as accumulation at G1 phase at 10 uM after 48 hrs by propidium iodide staining-based flow cytometric method (reference value: 50.47%); type: functional
[32] = tested on: SK-OV-3; assay: Cytotoxicity against human SKOV3 cells after 48 hrs by MTT assay; type: functional, cell-based; settings: SK-OV-3, 48 h; how it was run: as §2
[33] = tested on: HepG2; assay: Cell cycle arrest in human HepG2 cells assessed as accumulation at S phase at 8 uM after 48 hrs by propidium iodide staining-based flow cytometric method (reference value: 30.49%); type: functional

SMILES: CCOP(=O)(Cc1ccc(/N=C/c2cc3cc(C)ccc3[nH]c2=O)cc1)OCC
- Activity [1]: Active
- Activity [2]: 2.9%
- Activity [3]: Active
- Activity [4]: Dose-dependent effect
- Activity [5]: 15.49%
- Activity [6]: 36.92%
- IC50 [7]: 39 µM
- Activity [8]: Active
- Activity [9]: Dose-dependent effect
- Activity [10]: 35.31%
- Activity [11]: 46.77%
- Activity [12]: Active
- Activity [13]: Active
- Activity [14]: Dose-dependent effect
- Activity [15]: 11.83%
- Activity [16]: 0.12%
- Activity [17]: 19.08%
- Activity [18]: Dose-dependent effect
- Activity [19]: 25.75%
- Activity [20]: Active
- Activity [21]: 43.07%
- Activity [22]: Active
- Activity [23]: 34.38%
- IC50 [24]: > 100 µM
- Activity [25]: Dose-dependent effect
- Activity [26]: Active
- Activity [27]: Dose-dependent effect
- Activity [28]: 29.16%
- Activity [29]: Active
- Activity [30]: 34.68%
- Activity [31]: 33.91%
- IC50 [32]: 34.8 µM
- Activity [33]: 30.01%

Reference: ChEMBL document CHEMBL4261516, “Design, synthesis and pharmacological evaluation of new 2-oxo-quinoline derivatives containing α-aminophosphonates as potential antitumor agents” (Medchemcomm, 2017)
